We go through two compounds from ChEMBL document CHEMBL3734718, “Development of new highly potent imidazo[1,2-b]pyridazines targeting Toxoplasma gondii calcium-dependent protein kinase 1” (Eur J Med Chem, 2015).

The nature of series [1]: Cytotoxicity against HFF assessed as cell proliferation after 96 hrs by alamar blue reduction assay. The format is cell-based. The following applies: human, HFF cells. In a few lines: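 Non-specific toxicity to HFF host cells was measured by Alamar Blue reduction as a quantitative read-out of cell proliferation, with the CC50 derived.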
For orientation: Alamar Blue is a resazurin reagent that responds to reducing activity.

Series [2] concerns the target Receptor-interacting serine/threonine-protein kinase 3 (Homo sapiens, UniProt Q9Y572). Description: Inhibition of full length human GST-tagged RIPK3 expressed in Spodoptera frugiperda Sf9 cells after 30 mins by scintillation and luminescence counting method in the presence of [gamma-33P]ATP.
Series [3] has as its target T1, Serine/threonine-protein kinase haspin (Homo sapiens, UniProt Q8TF76).
T1 sequence (Q8TF76 whole entry): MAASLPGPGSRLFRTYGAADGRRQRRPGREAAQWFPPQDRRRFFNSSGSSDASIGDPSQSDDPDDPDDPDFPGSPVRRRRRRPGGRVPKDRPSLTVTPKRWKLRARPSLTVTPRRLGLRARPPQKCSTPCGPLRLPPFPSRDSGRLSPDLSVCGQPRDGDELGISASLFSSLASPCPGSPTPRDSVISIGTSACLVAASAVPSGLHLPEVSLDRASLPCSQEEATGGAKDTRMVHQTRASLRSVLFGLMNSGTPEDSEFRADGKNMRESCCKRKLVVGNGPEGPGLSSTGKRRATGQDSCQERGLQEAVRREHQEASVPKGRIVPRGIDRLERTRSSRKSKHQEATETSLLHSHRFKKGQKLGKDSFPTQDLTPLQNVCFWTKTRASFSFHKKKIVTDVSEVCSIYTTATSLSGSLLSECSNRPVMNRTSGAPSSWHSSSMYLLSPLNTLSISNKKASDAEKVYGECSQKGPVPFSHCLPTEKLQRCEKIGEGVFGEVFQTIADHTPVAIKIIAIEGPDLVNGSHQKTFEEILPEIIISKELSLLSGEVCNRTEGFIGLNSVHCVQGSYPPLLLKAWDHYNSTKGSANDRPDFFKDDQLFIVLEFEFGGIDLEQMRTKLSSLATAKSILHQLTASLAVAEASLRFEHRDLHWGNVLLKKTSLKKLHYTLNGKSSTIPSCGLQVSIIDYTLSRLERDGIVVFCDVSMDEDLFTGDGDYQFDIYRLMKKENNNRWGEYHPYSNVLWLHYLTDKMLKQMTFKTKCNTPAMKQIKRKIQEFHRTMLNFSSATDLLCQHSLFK
Description: Inhibition of human recombinant haspin kinase domain expressed in Escherichia coli BL21-KRX using histone H3 (1 to 21) peptide substrate after 30 mins by scintillation and luminescence counting method in the presence of [gamma-33P]ATP.

Series [4] in a line: Inhibition of wild type recombinant Toxoplasma gondii CDPK1 using syntide-2 substrate after 30 mins by Kinase-Glo luminescent assay.
Series [5] can be described thus: Selectivity ratio of IC50 for human recombinant CDK5/P25 expressed in Escherichia coli to IC50 for wild type recombinant Toxoplasma gondii CDPK1. Type of series: cell-free.
A short description of series [6]: Inhibition of porcine brain CK1-delta/epsilon using CKS peptide substrate after 30 mins by scintillation and luminescence counting method in presence of [gamma-33P]ATP. On the set-up: species or system Sus scrofa.
Series [7] has as its target Cyclin-dependent kinase 5/CDK5 activator 1 (Homo sapiens, UniProt Q00535). The series can be described thus: Inhibition of human recombinant CDK5/P25 expressed in Escherichia coli using histone H1 substrate after 30 mins by scintillation and luminescence counting method in presence of [gamma-33P]ATP.
Series [8] is described as follows: Selectivity ratio of IC50 for full length human GST-tagged RIPK3 expressed in Spodoptera frugiperda Sf9 cells to IC50 for wild type recombinant Toxoplasma gondii CDPK1.
Series [9] is described as follows: Selectivity ratio of IC50 for porcine brain GSK-3 alpha/beta to IC50 for wild type recombinant Toxoplasma gondii CDPK1.
Series [10] can be described thus: Selectivity ratio of IC50 for human recombinant haspin kinase domain expressed in Escherichia coli BL21-KRX to IC50 for wild type recombinant Toxoplasma gondii CDPK1. The format is cell-free.
For another series, the system named is Toxoplasma gondii. The series can be described thus: Antiparasitic activity against Toxoplasma gondii RH tachyzoite expressing beta-galactosidase assessed as inhibition of tachyzoite invasion into human foreskin fibroblast host cells after 96 hrs by colorimetric microtitre assay. The format is functional, organism-based. In short, it runs like this: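 Invasion of HFF host cells by a recombinant T. gondii strain carrying bacterial β-galactosidase was judged indirectly from parasite growth inhibition in a colorimetric microtiter format.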

Series [11] has as its target Glycogen synthase kinase-3 (Sus scrofa, UniProt B2LUN4+I6LNT8). Description: Inhibition of porcine brain GSK-3 alpha/beta using GS-1 substrate after 30 mins by scintillation and luminescence counting method in the presence of [gamma-33P]ATP.
Series [12] is described as follows: Selectivity ratio of IC50 for porcine brain CK1-delta/epsilon to IC50 for wild type recombinant Toxoplasma gondii CDPK1.

Chain of Cyclin-dependent kinase 5/CDK5 activator 1 (Q00535 whole entry): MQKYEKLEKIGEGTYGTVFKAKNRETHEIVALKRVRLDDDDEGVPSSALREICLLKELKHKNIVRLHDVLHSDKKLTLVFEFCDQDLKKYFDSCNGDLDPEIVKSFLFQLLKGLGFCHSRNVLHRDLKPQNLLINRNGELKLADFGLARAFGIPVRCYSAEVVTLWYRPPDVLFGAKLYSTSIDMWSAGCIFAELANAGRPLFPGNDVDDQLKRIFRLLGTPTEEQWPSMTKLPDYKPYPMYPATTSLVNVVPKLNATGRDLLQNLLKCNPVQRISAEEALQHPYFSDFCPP
Chain of Cyclin-dependent kinase 5/CDK5 activator 1 (Q15078 whole entry, further chain): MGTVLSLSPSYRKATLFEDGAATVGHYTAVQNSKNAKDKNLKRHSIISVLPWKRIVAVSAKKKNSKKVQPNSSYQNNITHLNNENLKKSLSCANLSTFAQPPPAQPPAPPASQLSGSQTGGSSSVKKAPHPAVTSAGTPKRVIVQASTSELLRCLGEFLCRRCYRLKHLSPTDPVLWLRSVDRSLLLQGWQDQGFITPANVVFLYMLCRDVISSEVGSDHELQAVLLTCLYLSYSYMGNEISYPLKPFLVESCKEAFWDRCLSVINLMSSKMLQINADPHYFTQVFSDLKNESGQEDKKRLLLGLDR
Chain of Receptor-interacting serine/threonine-protein kinase 3 (Q9Y572 whole entry): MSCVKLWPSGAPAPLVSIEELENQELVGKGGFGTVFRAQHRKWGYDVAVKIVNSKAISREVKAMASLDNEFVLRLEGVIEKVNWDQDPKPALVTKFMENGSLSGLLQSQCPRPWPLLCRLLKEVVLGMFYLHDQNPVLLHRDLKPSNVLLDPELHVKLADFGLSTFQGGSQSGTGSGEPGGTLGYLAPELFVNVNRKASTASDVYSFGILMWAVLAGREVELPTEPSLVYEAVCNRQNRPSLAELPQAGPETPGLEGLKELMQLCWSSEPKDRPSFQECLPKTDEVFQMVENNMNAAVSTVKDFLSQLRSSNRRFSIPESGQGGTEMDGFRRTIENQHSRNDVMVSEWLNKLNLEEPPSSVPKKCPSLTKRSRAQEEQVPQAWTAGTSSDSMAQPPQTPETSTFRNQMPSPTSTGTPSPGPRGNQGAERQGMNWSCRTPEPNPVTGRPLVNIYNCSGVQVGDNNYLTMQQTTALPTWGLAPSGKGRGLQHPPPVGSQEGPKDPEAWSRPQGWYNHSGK

What is called CC50 is the concentration giving 50% cytotoxicity. As usually defined, the IC50 is the concentration at which inhibition is half-maximal. In general, EC50 refers to the concentration giving half of the maximal effect. Take `CN1CCN(c2ccc3nc(-c4cccc5ccccc45)c(-c4ccncc4)n3n2)CC1`: the CC50 at 96 h in series [1] came to 21.3 µM. Besides, the 50% inhibitory concentration (IC50) in [2] is 0.88 µM; in series [3], more than 10 µM; in [4] it was 0.008 µM; in series [6] it was 0.51 µM; in series [7], more than 10 µM; in series [11] it was more than 10 µM. In addition, the Ratio IC50 in [5] was more than 1000; in series [8], more than 100; in [9], more than 1000; in [10], more than 1000; in [12] it was 25. Also, the EC50 in the series with Toxoplasma gondii was 0.07 µM.
With `CN1CCN(c2ccc3nc(-c4cccc5c4OCO5)c(-c4ccncc4)n3n2)CC1`, the CC50 at 96 h in series [1] was 42.5 µM. The IC50 in [2] is 2.5 µM; in series [3], more than 10 µM; in series [4], 0.014 µM; in series [6] it was 0.37 µM; in [7], more than 10 µM; in [11] it was 5.4 µM. Also, the Ratio IC50 in series [5] is more than 380; in series [8], more than 100; in series [9], more than 380; in series [10] it was more than 380; in series [12] it was 25. The half-maximal effective concentration (EC50) in the series on Toxoplasma gondii was found to be 0.1 µM.
